Assay results taken from PMC2151622 (The Journal of General Physiology, 2007).
Substitutions are numbered along the chain they refer to.

Tests used:
Type in all cases: cell-based, rabbit
D444E-EAAC1 = target: T1, D444E-EAAC1 (Oryctolagus cuniculus, UniProt P31597, D444E); test: Substrate-induced steady-state transport currents in oocytes expressing D444E; details: 2 mM L-aspartate, other concentrations not given
T1 sequence (P31597 1-524 D444E): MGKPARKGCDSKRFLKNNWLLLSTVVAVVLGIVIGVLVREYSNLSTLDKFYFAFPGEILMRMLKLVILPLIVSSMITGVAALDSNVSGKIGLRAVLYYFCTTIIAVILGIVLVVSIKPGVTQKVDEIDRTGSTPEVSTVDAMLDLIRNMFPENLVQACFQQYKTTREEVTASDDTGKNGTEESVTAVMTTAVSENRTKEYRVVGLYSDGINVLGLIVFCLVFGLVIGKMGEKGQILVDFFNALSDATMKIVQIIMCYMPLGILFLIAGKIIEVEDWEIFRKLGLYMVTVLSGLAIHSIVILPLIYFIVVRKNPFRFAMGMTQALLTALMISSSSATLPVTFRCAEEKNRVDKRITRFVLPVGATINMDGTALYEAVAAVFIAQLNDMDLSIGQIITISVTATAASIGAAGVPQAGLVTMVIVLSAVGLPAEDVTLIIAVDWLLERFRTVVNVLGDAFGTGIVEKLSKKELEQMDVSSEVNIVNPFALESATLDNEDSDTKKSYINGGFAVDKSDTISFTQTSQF

WT-EAAC1 [1] = target: T2, WT-EAAC1 (Oryctolagus cuniculus, UniProt P31597); details: 2 mM, NaSCN-based buffer
T2 sequence (P31597 1-524): T1 sequence (P31597 1-524 D444E) with E444D
Procedure, shortened: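 Two-electrode voltage clamp of oocytes in buffer with all NaCl replaced by NaSCN, grounded through a 2% agarose/2 M KCl bridge. Compounds were 2 mM; TBOA (10 μM) was added to a stopped bath. Steps from −25 mV to −100…+40 mV. Net steady-state current (with minus without) was normalised to the L-aspartate current at +40 mV; mean ± SEM of 3 oocytes (L-aspartate n = 6).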

D444N mutant EAAC1 = target: T3, D444N mutant EAAC1 (Oryctolagus cuniculus, UniProt P31597, D444N); test: Blockade of transient currents; details: D444N; for IC50: read-out: IC50 for substrates/blockers of charge movements, Xenopus oocytes, mean ± SEM
T3 sequence (P31597 1-524 D444N): T1 sequence (P31597 1-524 D444E) with E444N

D444C-EAAC1 [2] = target: T4, D444C-EAAC1 (Oryctolagus cuniculus, UniProt P31597, D444C); test: Blockade of sodium-dependent transient currents; details: D444C; for Decay time of transient currents blocked: 10 mM compound, at −100 mV; for IC50: read-out: IC50 for substrates/blockers of charge movements, Xenopus oocytes, mean ± SEM
T4 sequence (P31597 1-524 D444C): T1 sequence (P31597 1-524 D444E) with E444C
Procedure, shortened: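 Steps from −25 mV to −100…+40 mV. Transients taken as current without minus current with compound. Charge is the sum of integrals at −100 and +40 mV, normalised to 10 mM of the same compound. IC50 from a generalized Hill fit; decay from a first-order exponential; 3–10 oocytes.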

D444E mutant EAAC1 = target: T5, D444E mutant EAAC1 (Oryctolagus cuniculus, UniProt P31597, D444E)
T5 sequence (P31597 1-524 D444E): T1 sequence (P31597 1-524 D444E)

WT-EAAC1 [3] = target: T2, WT-EAAC1; test: Substrate-induced steady-state transport currents in oocytes expressing WT; details: 2 mM
D444C-EAAC1 [4] = target: T4, D444C-EAAC1; test: Substrate-induced steady-state transport currents in oocytes expressing D444C; details: 2 mM L-aspartate (Fig. 1 C), other concentrations not given
WT-EAAC1 [5] = target: T2, WT-EAAC1; details: WT-EAAC1 in HeLa cells; 5 mM unlabeled succinate

## N[C@@H](CC(=O)O)C(=O)O [L-Aspartate, L-aspartate]
D444E-EAAC1
  Induction of steady-state transport currents: not observed
WT-EAAC1 [1]
  Effect on the anion conductance: stimulated the anion conductance
D444N mutant EAAC1
  IC50: 295 ± 45 µM
D444C-EAAC1 [2]
  Decay time of transient currents blocked: 19.3 ± 1 ms
  IC50: 12 ± 2 µM

## O=C(O)CCC(=O)O [Succinate, succinate]
D444E mutant EAAC1
  Inhibition of D-[3H]-aspartate uptake: much less sensitive
WT-EAAC1 [3]
  Induction of steady-state transport currents: No steady-state transport currents
WT-EAAC1 [1]
  Effect on the anion conductance: not seen
D444C-EAAC1 [4]
  Induction of steady-state transport currents: unable to induce steady-state currents
D444N mutant EAAC1; 10 mM succinate
  Inhibition of the transient currents: no inhibition was observed
D444N mutant EAAC1
  IC50: > 10000 µM
WT-EAAC1 [5]
  Inhibition of D-[3H]-aspartate uptake: In contrast to WT
D444C-EAAC1 [2]
  Decay time of transient currents blocked: 15.7 ± 1.1 ms
  IC50: 840 ± 70 µM
